VIM-2 inh – inhibitors of Pseudomonas aeruginosa VIM-2 metallo-beta-lactamase | actives 0.89% (n = 290,000) | purified VIM-2, nitrocefin hydrolysis, epi-absorbance fluorescence | AID 1527 | inhibition, % at 5.6 µM;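 active means inhibition above the mean of all tested compounds plus 3 SD, cutoff set per screening run, cut at about 7.5% in these data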;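 further: red hydrolysis product quenches plate fluorescence so inhibitors raise well fluorescence; 0% = enzyme with DMSO and 100% = DMSO without enzyme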
Mdm2-MdmX inh – disrupts the human Mdm2-MdmX interaction | SaOS-2 split-luciferase Mdm2/MdmX complementation, luminescence | inhibition, % at 8 µM | AID 485346 | actives 3% (n = 330,000) | O15151+Q00987;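 active means inhibition of at least 50% at 8 µM in the primary screen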
Target sequence (O15151 whole entry, looked up): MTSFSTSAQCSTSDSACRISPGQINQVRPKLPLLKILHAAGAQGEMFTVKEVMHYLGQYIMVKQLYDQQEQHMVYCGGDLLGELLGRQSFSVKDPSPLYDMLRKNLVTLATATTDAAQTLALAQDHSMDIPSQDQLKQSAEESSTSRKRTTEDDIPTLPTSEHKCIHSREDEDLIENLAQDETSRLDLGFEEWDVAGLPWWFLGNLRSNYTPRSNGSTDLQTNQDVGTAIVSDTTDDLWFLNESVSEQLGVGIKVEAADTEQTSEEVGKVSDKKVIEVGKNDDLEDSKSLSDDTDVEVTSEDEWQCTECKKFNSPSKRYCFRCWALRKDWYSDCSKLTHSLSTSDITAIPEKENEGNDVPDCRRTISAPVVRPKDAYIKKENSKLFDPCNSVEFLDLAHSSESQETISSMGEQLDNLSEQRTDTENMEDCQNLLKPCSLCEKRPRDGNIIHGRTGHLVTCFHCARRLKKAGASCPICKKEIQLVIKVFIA
Target sequence (Q00987 whole entry, looked up): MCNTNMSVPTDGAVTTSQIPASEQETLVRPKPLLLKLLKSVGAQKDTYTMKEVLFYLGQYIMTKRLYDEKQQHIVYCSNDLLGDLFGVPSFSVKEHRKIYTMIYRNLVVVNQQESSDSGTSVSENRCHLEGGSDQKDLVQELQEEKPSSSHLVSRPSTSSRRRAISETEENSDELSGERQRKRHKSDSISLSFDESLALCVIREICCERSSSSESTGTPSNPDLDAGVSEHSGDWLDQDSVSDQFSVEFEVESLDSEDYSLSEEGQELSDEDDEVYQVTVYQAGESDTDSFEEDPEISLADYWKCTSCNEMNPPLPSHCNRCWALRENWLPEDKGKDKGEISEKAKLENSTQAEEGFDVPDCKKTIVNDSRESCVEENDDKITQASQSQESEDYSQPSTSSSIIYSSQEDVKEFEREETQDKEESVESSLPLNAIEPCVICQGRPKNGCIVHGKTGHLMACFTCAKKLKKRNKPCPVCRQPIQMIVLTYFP
IMP-1 inhibitor – inhibitors of Pseudomonas aeruginosa IMP-1 metallo-beta-lactamase | purified IMP-1, nitrocefin hydrolysis, epi-absorbance fluorescence | inhibition, % at 5.6 µM | actives 0.45% (n = 290,000) | AID 1556;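 active means inhibition above the mean plus 3 SD of all compounds in the same screening run, cut at about 4.5% in these data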;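 further: 0% = IMP-1 with DMSO and 100% = DMSO wells lacking enzyme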
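Assay system: purified IMP-1; Quantity: IMP-1 0.2 nM before substrate addition; Medium: HEPES buffer pH 7.1 with ZnSO4 and Brij 35; Incubation: 15 min enzyme–compound preincubation, then 25 min nitrocefin reaction, 25 °C; Signal: fluorescence quenching readout, ex 480/em 530 nm; Controls: DMSO with and without IMP-1; Repeats: singlicate testing.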
697 NFkB inh – lowers PMA/ionomycin-induced NF-kB signal in 697 B cells | 697 B-cell NF-kB luciferase reporter, 16 h | actives 0.33% (n = 330,000) | inhibition, % at 4 µM; in the data active means inhibition above about 35%
Jurkat NFkB inh – inhibitors of the PMA/ionomycin-induced NF-kB reporter in Jurkat cells; PMA/ionomycin-induced NF-kB luciferase reporter, luminescence; inhibition, % at 4 µM; actives 0.53% (n = 330,000); AID 435003; in the data active means inhibition above about 50%
aSyn UTR inh – MLPCN primary screen, SNCA 5' untranslated region; inhibition, % (tested at 7.5 µM); alpha-synuclein 5'UTR reporter, inhibitor activity; actives 0.82% (n = 300,000); in the data active means inhibition above about 60%;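 further: H4 neuroglioblastoma cells stably carrying SNCA 5'UTR luciferase fusion; 0% = DMSO wells and 100% = positive control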
Mdm2-MdmX conf – confirmation of human Mdm2/MdmX interaction inhibitors. inhibition, % at 8 µM. actives 55% (n = 10,000). shares compounds with Mdm2-MdmX inh. Mdm2-MdmX binding, luminescent assay; in the data active means inhibition above about 40%
FLuc counter – counter-screen for Mdm2/MdmX inhibitors: full-length luciferase | shares compounds with Mdm2-MdmX inh | SaOS-2 full-length luciferase counterscreen, luminescence | inhibition, % at 8 µM | actives 77% (n = 6,200);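 active means mean inhibition at 8 µM reaching about 37%, which flags the compound as non-specific, limit read from the data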;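 further: p53-null SaOS-2 cells with luciferase driven by a doxycycline-inducible promoter; compound on cells about two nights before reading with doxycycline added after day one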
An asterisk follows results filed as active. An excerpt weighted towards active compounds, which were near 4.7% of everything screened.

How did O=C(O)/C=C/C(=O)c1c(-c2ccccc2)[nH]c2ccccc12 do in these assays?
VIM-2 inh: 2; Mdm2-MdmX inh: 23; IMP-1 inhibitor: 1; 697 NFkB inh: -6; Jurkat NFkB inh: 7; aSyn UTR inh: 3

What do the screens show for `CCN(CC)S(=O)(=O)c1ccc(N/N=C(\C)c2ccc(OC)cc2O)nc1`?
VIM-2 inh: -3; Mdm2-MdmX inh: 57*; IMP-1 inhibitor: -2; 697 NFkB inh: -21; Jurkat NFkB inh: 20; aSyn UTR inh: 78*; Mdm2-MdmX conf: 32

Results for COc1ccc(NC(=O)CCS(=O)(=O)c2ccc(OC)cc2)cc1 ?
VIM-2 inh: -2; Mdm2-MdmX inh: -18; IMP-1 inhibitor: -1; 697 NFkB inh: -12; Jurkat NFkB inh: -3; aSyn UTR inh: 8

How did CCOc1cccc2sc(N(CCCN(C)C)C(=O)c3ccc(S(=O)(=O)N(CC)Cc4ccccc4)cc3)nc12 do in these assays?
VIM-2 inh: -1; Mdm2-MdmX inh: 84*; IMP-1 inhibitor: 0; 697 NFkB inh: -85; Jurkat NFkB inh: 12; aSyn UTR inh: 71*; Mdm2-MdmX conf: 53*; FLuc counter: 68*

What do the screens show for `O=C(COc1ccc(/C=N/NC(=O)c2ccccc2O)cc1)Nc1ccc([N+](=O)[O-])cc1`?
VIM-2 inh: -4; Mdm2-MdmX inh: -3; IMP-1 inhibitor: -3; 697 NFkB inh: 5; Jurkat NFkB inh: -7; aSyn UTR inh: -14

What do the screens show for `Cc1cc(NCc2ccccn2)n2nc(C)c(-c3ccc(Cl)cc3)c2n1`?
VIM-2 inh: -3; Mdm2-MdmX inh: 61*; IMP-1 inhibitor: -2; 697 NFkB inh: -12; Jurkat NFkB inh: -19; Mdm2-MdmX conf: 21

Results for COC(=O)c1cc(NC(=O)c2c(Cl)nc3sccn23)cc(C(=O)OC)c1 ?
VIM-2 inh: -2; Mdm2-MdmX inh: 68*; IMP-1 inhibitor: -1; 697 NFkB inh: -3; Jurkat NFkB inh: -15; aSyn UTR inh: 80*; Mdm2-MdmX conf: 13

What do the screens show for `CCOc1cccc(/C=N/NC(=O)c2ccc3c(c2)OCCO3)c1O`?
VIM-2 inh: -2; Mdm2-MdmX inh: 56*; IMP-1 inhibitor: -1; 697 NFkB inh: -52; Jurkat NFkB inh: 18; aSyn UTR inh: 42; Mdm2-MdmX conf: 43*; FLuc counter: 45*

How did CC(C)(C)NC(=O)NC(=O)COC(=O)c1ccc2c(c1)S(=O)(=O)N=C1CCCCCN12 do in these assays?
VIM-2 inh: -3; Mdm2-MdmX inh: -6; IMP-1 inhibitor: -3; 697 NFkB inh: 2; Jurkat NFkB inh: -4; aSyn UTR inh: 17

Results for C=CC[C@H](CC(=O)N(CCO)Cc1ccccc1)C(=O)N[C@@H](COC(=O)[C@@H](CC=C)Cc1ccc(F)cc1)Cc1c[nH]c2ccccc12 ?
Mdm2-MdmX inh: 91*; 697 NFkB inh: 5; Jurkat NFkB inh: -15; Mdm2-MdmX conf: 20

Results for N/C(=N\OC(=O)c1cccc(Cl)c1)c1ccccn1 ?
VIM-2 inh: -5; Mdm2-MdmX inh: -82; IMP-1 inhibitor: -2; 697 NFkB inh: -154; Jurkat NFkB inh: -78; aSyn UTR inh: 21

Results for COc1cccc(CN(C)C(=O)c2ccccc2Sc2ccccc2C#N)c1OC ?
VIM-2 inh: -4; Mdm2-MdmX inh: -13; IMP-1 inhibitor: -2; 697 NFkB inh: 10; Jurkat NFkB inh: 6; aSyn UTR inh: -5

How did COc1ccc2ccccc2c1/C=N/NC(=O)c1nnn(-c2nonc2N)c1C(C)C do in these assays?
VIM-2 inh: -2; Mdm2-MdmX inh: 19; IMP-1 inhibitor: 2; 697 NFkB inh: -17; Jurkat NFkB inh: 8; aSyn UTR inh: 15

Results for NNC(=O)c1sc2nc(N3CCOCC3)c3c(c2c1N)CCCC3 ?
VIM-2 inh: -1; Mdm2-MdmX inh: 20; IMP-1 inhibitor: -3; 697 NFkB inh: 20; Jurkat NFkB inh: 2; aSyn UTR inh: 26

From PubChem
